# Test system: Fibroblast
# Assay: Multiplex assay against human fibroblast
# Type: toxicity, cell-based
# Outline: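 Phenotypes for tubulin, mitochondrial mass and membrane permeability are expressed as per cents of healthy-nucleus cells. Cells were stained live at seeding with Hoechst33342, BioTracker Green Microtubule Cytoskeleton Dye, MitoTracker Red and Annexin V Alexa Fluor 680, then imaged after compound addition on a CQ1 microscope at 37°C and 5% CO2. Machine-learning gating in CellPathfinder separated Hoechst high-intensity objects from normal cells, divided normal cells by nuclear state (healthy, pyknosed, fragmented) and divided pyknosed cells into mitotic or apoptotic.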
# [1] = 12 h, 1 µM, compound concentration 1 uM, replicate 1
# [2] = 12 h, 1 µM, compound concentration 1 uM, replicate 2
# [3] = 12 h, 10 µM, compound concentration 10 uM, replicate 1
# [4] = 12 h, 10 µM, compound concentration 10 uM, replicate 2
# [5] = 24 h, 1 µM, compound concentration 1 uM, replicate 1
# [6] = 24 h, 1 µM, compound concentration 1 uM, replicate 2
# [7] = 24 h, 10 µM, compound concentration 10 uM, replicate 1
# [8] = 24 h, 10 µM, compound concentration 10 uM, replicate 2
# [9] = 48 h, 1 µM, compound concentration 1 uM, replicate 1
# [10] = 48 h, 1 µM, compound concentration 1 uM, replicate 2
# [11] = 48 h, 10 µM, compound concentration 10 uM, replicate 1
# [12] = 48 h, 10 µM, compound concentration 10 uM, replicate 2
smiles,measurement,setting,value
C[C@]12CC[C@@H]3c4ccc(O)cc4CC[C@H]3[C@@H]1CC[C@@H]2O [ESTRADIOL],Population Apoptotic (%),[1],73%
same,Population Fragmented Nuclei (%),[1],30%
same,Population Healthy Nuclei (%),[1],50%
same,Population Hoechst High Intensity Objects (%),[1],21%
same,Population Membrane Permeable-Phenotype (%),[1],20%
same,Population Mitochondria Different-Phenotype (%),[1],9%
same,Population Mitotic Cells (%),[1],26%
same,Population Normal (%),[1],78%
same,Population Pyknosed Nuclei (%),[1],18%
same,Population Tubulin-Different-Phenotype (%),[1],46%
same,Population Apoptotic (%),[2],50%
same,Population Fragmented Nuclei (%),[2],8%
same,Population Healthy Nuclei (%),[2],86%
same,Population Hoechst High Intensity Objects (%),[2],5%
same,Population Membrane Permeable-Phenotype (%),[2],4%
same,Population Mitochondria Different-Phenotype (%),[2],8%
same,Population Mitotic Cells (%),[2],50%
same,Population Normal (%),[2],94%
same,Population Pyknosed Nuclei (%),[2],5%
same,Population Tubulin-Different-Phenotype (%),[2],14%
same,Population Apoptotic (%),[3],75%
same,Population Fragmented Nuclei (%),[3],24%
same,Population Healthy Nuclei (%),[3],57%
same,Population Hoechst High Intensity Objects (%),[3],14%
same,Population Membrane Permeable-Phenotype (%),[3],20%
same,Population Mitochondria Different-Phenotype (%),[3],7%
same,Population Mitotic Cells (%),[3],25%
same,Population Normal (%),[3],85%
same,Population Pyknosed Nuclei (%),[3],18%
same,Population Tubulin-Different-Phenotype (%),[3],33%
same,Population Apoptotic (%),[4],25%
same,Population Fragmented Nuclei (%),[4],9%
same,Population Healthy Nuclei (%),[4],77%
same,Population Hoechst High Intensity Objects (%),[4],8%
same,Population Membrane Permeable-Phenotype (%),[4],4%
same,Population Mitochondria Different-Phenotype (%),[4],12%
same,Population Mitotic Cells (%),[4],75%
same,Population Normal (%),[4],91%
same,Population Pyknosed Nuclei (%),[4],12%
same,Population Tubulin-Different-Phenotype (%),[4],25%
same,Population Apoptotic (%),[5],45%
same,Population Fragmented Nuclei (%),[5],33%
same,Population Healthy Nuclei (%),[5],50%
same,Population Hoechst High Intensity Objects (%),[5],18%
same,Population Membrane Permeable-Phenotype (%),[5],29%
same,Population Mitochondria Different-Phenotype (%),[5],3%
same,Population Mitotic Cells (%),[5],55%
same,Population Normal (%),[5],82%
same,Population Pyknosed Nuclei (%),[5],16%
same,Population Tubulin-Different-Phenotype (%),[5],43%
same,Population Apoptotic (%),[6],50%
same,Population Fragmented Nuclei (%),[6],4%
same,Population Healthy Nuclei (%),[6],89%
same,Population Hoechst High Intensity Objects (%),[6],3%
same,Population Membrane Permeable-Phenotype (%),[6],4%
same,Population Mitochondria Different-Phenotype (%),[6],9%
same,Population Mitotic Cells (%),[6],50%
same,Population Normal (%),[6],96%
same,Population Pyknosed Nuclei (%),[6],6%
same,Population Tubulin-Different-Phenotype (%),[6],14%
same,Population Apoptotic (%),[7],73%
same,Population Fragmented Nuclei (%),[7],22%
same,Population Healthy Nuclei (%),[7],60%
same,Population Hoechst High Intensity Objects (%),[7],11%
same,Population Membrane Permeable-Phenotype (%),[7],29%
same,Population Mitochondria Different-Phenotype (%),[7],9%
same,Population Mitotic Cells (%),[7],26%
same,Population Normal (%),[7],88%
same,Population Pyknosed Nuclei (%),[7],17%
same,Population Tubulin-Different-Phenotype (%),[7],35%
same,Population Apoptotic (%),[8],30%
same,Population Fragmented Nuclei (%),[8],18%
same,Population Healthy Nuclei (%),[8],68%
same,Population Hoechst High Intensity Objects (%),[8],3%
same,Population Membrane Permeable-Phenotype (%),[8],5%
same,Population Mitochondria Different-Phenotype (%),[8],11%
same,Population Mitotic Cells (%),[8],70%
same,Population Normal (%),[8],96%
same,Population Pyknosed Nuclei (%),[8],13%
same,Population Tubulin-Different-Phenotype (%),[8],43%
same,Population Apoptotic (%),[9],83%
same,Population Fragmented Nuclei (%),[9],42%
same,Population Healthy Nuclei (%),[9],51%
same,Population Hoechst High Intensity Objects (%),[9],24%
same,Population Membrane Permeable-Phenotype (%),[9],26%
same,Population Mitochondria Different-Phenotype (%),[9],0%
same,Population Mitotic Cells (%),[9],16%
same,Population Normal (%),[9],75%
same,Population Pyknosed Nuclei (%),[9],5%
same,Population Tubulin-Different-Phenotype (%),[9],42%
same,Population Apoptotic (%),[10],0%
same,Population Fragmented Nuclei (%),[10],24%
same,Population Healthy Nuclei (%),[10],74%
same,Population Hoechst High Intensity Objects (%),[10],14%
same,Population Membrane Permeable-Phenotype (%),[10],8%
same,Population Mitotic Cells (%),[10],100%
same,Population Normal (%),[10],85%
same,Population Pyknosed Nuclei (%),[10],1%
same,Population Tubulin-Different-Phenotype (%),[10],26%
same,Population Apoptotic (%),[11],66%
same,Population Fragmented Nuclei (%),[11],36%
same,Population Healthy Nuclei (%),[11],58%
same,Population Hoechst High Intensity Objects (%),[11],13%
same,Population Membrane Permeable-Phenotype (%),[11],11%
same,Population Mitochondria Different-Phenotype (%),[11],3%
same,Population Mitotic Cells (%),[11],33%
same,Population Normal (%),[11],86%
same,Population Pyknosed Nuclei (%),[11],5%
same,Population Tubulin-Different-Phenotype (%),[11],17%
same,Population Apoptotic (%),[12],0%
same,Population Fragmented Nuclei (%),[12],32%
same,Population Healthy Nuclei (%),[12],65%
same,Population Hoechst High Intensity Objects (%),[12],2%
same,Population Membrane Permeable-Phenotype (%),[12],16%
same,Population Mitochondria Different-Phenotype (%),[12],1%
same,Population Mitotic Cells (%),[12],100%
same,Population Normal (%),[12],97%
same,Population Pyknosed Nuclei (%),[12],2%
same,Population Tubulin-Different-Phenotype (%),[12],41%
